Source: PubChem
MEKK2 WT-MEK5: raises or lowers MEK5 binding to wildtype human MEKK2 PB1 domain; hit rate 1.1% among 290,000; binding response (% of control), % at 10 µM; bead flow cytometry, Alexa488-MEK5 binding to MEKK2 WT; actives lie on both sides; Q9Y2U5; in the data active means binding response below about 67% or above about 130%
MEKK2mut PB1 HTS: signal of MEK5 binding to mutant human MEKK2 PB1 domain | bead flow cytometry, Alexa488-MEK5 binding to MEKK2 mutant | percent response, % at 10 µM | hit rate 0.35% among 290,000; in the data active means percent response above about 24%, passing the limit was not always enough
Efflux pump inh: inhibitors of Candida antifungal efflux pumps expressed in yeast; S. cerevisiae Candida pump triplex, Nile Red efflux; inhibition, % at 10 µM; hit rate 0.44% among 330,000;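 active means plate passing quality check with inhibition over a set limit, or well fluorescence over plate mean plus 4 SD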;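 further: Nile Red retained in pooled yeast measured as flow cytometry median fluorescence; 0% = buffer negative control and 100% = Enniatin B positive control; higher means more Nile Red kept so more efflux inhibition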
ABCG2 inh: inhibitors of human ABCG2 transporter, ABCB1 counter-screen; Q9UNQ0; IgMXP3 cells, JC-1 efflux, flow cytometry; inhibition, % at 6.6 µM; hit rate 0.1% among 190,000; AID 1325;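 active means inhibition above 80%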;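 further: 0% = DMSO and 100% = nicardipine control wells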
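Test system: IgMXP3 (ABCG2) plus far-red-tagged CCRF-Adr (ABCB1) cells / Amount: 3 million cells/mL in well / Reagent: JC-1 transporter substrate / Timing: 10 min compound exposure, 25 °C / Signal: flow cytometry, 530 nm JC-1 signal / Read-out: percent efflux inhibition, scaled nicardipine 100% to DMSO 0% / Benchmarks: nicardipine as high control, DMSO as low control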
MEKK3 PB1 HTS: modulators (inhibitors or enhancers) of MEK5 binding to human MEKK3 PB1 domain; Q99759; bead-based flow cytometry, Alexa488-MEK5 binding to MEKK3; actives lie on both sides; 0 = blocked by unlabeled MEK5, 100 = vehicle; binding response (% of control), % at 10 µM; hit rate 1.4% among 290,000; AID 1529;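 active means binding response more than 3 SD above or below the average of its plate-row segment, actives on both sides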;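 further: Alexa488 bead fluorescence after subtracting the streptavidin-only scavenger bead signal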
ABCB1 block: inhibitors of human ABCB1 transporter, ABCG2 counter-screen; P08183; CCRF-Adr cells, JC-1 efflux, flow cytometry; inhibition, % at 6.6 µM; hit rate 0.067% among 190,000; in the data active means inhibition above about 40%;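 further: 0% = vehicle and 100% = reference inhibitor; higher value means more JC-1 retained so stronger ABCB1 efflux block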
Target sequence (P08183 whole entry, looked up): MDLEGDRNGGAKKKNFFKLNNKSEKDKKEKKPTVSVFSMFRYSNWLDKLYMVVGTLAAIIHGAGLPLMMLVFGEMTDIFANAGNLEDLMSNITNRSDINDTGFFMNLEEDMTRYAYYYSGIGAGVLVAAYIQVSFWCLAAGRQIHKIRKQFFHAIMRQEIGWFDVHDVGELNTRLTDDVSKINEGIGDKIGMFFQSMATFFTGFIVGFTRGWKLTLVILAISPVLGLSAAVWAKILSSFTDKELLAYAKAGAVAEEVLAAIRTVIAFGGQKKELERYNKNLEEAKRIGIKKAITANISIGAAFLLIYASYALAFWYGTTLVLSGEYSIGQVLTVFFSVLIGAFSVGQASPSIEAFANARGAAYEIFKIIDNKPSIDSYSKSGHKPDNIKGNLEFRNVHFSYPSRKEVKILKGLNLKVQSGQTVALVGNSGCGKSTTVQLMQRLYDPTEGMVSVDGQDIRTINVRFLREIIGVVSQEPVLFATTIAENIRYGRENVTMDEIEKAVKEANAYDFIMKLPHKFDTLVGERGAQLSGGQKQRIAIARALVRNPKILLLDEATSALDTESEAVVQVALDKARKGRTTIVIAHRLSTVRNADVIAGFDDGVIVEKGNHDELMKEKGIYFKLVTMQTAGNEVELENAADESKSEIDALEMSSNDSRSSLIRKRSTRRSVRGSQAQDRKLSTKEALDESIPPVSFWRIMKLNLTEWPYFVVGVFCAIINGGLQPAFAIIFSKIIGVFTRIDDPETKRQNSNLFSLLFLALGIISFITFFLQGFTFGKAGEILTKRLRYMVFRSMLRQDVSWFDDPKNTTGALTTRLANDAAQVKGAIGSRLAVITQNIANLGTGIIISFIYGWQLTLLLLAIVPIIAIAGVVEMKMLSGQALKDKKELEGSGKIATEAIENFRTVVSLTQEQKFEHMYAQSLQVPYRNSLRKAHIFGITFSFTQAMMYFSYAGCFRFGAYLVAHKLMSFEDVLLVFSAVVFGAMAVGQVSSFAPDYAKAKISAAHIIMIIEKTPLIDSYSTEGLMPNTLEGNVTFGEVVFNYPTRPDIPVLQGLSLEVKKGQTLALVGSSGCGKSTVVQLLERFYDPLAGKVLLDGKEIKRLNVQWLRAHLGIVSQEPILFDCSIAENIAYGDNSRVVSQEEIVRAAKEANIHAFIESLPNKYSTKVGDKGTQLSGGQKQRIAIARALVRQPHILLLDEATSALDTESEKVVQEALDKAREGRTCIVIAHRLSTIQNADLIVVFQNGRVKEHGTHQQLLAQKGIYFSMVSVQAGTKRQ
MEKK2wt confirm: raises or lowers MEK5 binding to wildtype human MEKK2, retest. shares compounds with MEKK3 PB1 HTS. bead flow cytometry, Alexa488-MEK5 binding to MEKK2 WT; actives lie on both sides. binding response (% of control), % at 10 µM. hit rate 2.4% among 5,900. AID 1892; in the data active means binding response below about 16% or above about 210%; inactive means in between
MEKK2mut-MEK5: signal of MEK5 binding to mutant human MEKK2, retest | hit rate 2% among 5,900 | shares compounds with MEKK3 PB1 HTS | percent response, % at 10 µM | bead flow cytometry, Alexa488-MEK5 binding to MEKK2 mutant; in the data active means percent response mostly above about 71%, no sharp cut-off; inactive means mostly below about 38%;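 further: higher means compound restores mutant binding toward wildtype level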
MEKK3 confirm: confirmation of inhibitors of MEK5 binding to human MEKK3 | shares compounds with MEKK3 PB1 HTS | hit rate 1.8% among 5,900 | bead flow cytometry, Alexa488-MEK5 binding to MEKK3; active compounds read low | binding response (% of control), % at 10 µM;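 active means binding response below 72% of control, or above a set upper limit, though filed actives all read lower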;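 further: 100% = DMSO only wells and 0% = binding blocked by excess unlabeled MEK5; lower values mean stronger disruption of MEK5 binding to MEKK3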
An asterisk follows results filed as active; . = not tested or not shown; [ ] = dose if it differs, or a comment. Only some compounds are listed: those with a hit (about 2.5% of all), similar ones and a draw of the others.

SMILES	MEKK2 WT-MEK5	MEKK2mut PB1 HTS	Efflux pump inh	ABCG2 inh	MEKK3 PB1 HTS	ABCB1 block	MEKK2wt confirm	MEKK2mut-MEK5	MEKK3 confirm
O=C(Nc1ccnn1C1CCN(C/C=C/c2ccccc2)CC1)c1ccccc1	119	10	0	.	104	.	.	.	.
CCOc1cc(N2CCOCC2)c(OCC)cc1NC(=O)c1ccc(OCc2c(C)noc2C)c(OC)c1	105	1	0	25	131*	4	104	6	102
COc1ccc2oc(=O)c(C(=O)NCC3CCCO3)cc2c1 (centres undefined)	94	-7	0	6	82*[inhibitor]	1	101	-6	98
CCCCCCN1Cc2ccccc2C1	97	-2	0	0	96	0	.	.	.
C(=C\c1ccccc1)/C=N/Nc1nncc(-c2ccccc2)n1	109	0	0	14	131*	0	100	-1	100
Fc1ccc(-c2csc3ncnc(Cl)c23)cc1	117	14	0	3	110	0	.	.	.
CCC(NC(=O)NCc1ccccc1)(C(F)(F)F)C(F)(F)F	106	0	0	3	151*	0	101	2	104
COC1=C/C(=C/c2c(N)n3cc(C)sc3nc2=O)C=CC1=O	92	-4	1	0	91	0	.	.	.
Cc1cccc(C(=O)Nc2sc3c(c2C(=O)O)CCC3)c1	84	-14	0	.	75*[inhibitor]	.	96	-8	98
S=c1nc(-c2ccccc2Br)[nH][nH]1	-2.0*[inhibitor]	-3	0	-1	1.0*[inhibitor]	0	97	-3	94
c1ccc(-c2sc3ccccc3c2-c2ccc(OCCN3CCOCC3)cc2)cc1	.	.	0	.	.	.	.	.	.
CN(C(=O)COC(=O)CCC(=O)c1ccc(F)cc1)C1CCCCC1	.	.	0	.	.	.	.	.	.
CCc1c(C2(O)CCCCC2)[nH]c2ccc(C(F)(F)F)cc12	91	-2	0	.	102	.	.	.	.
O=c1[nH]c2cc3c(cc2cc1CN(CCO)S(=O)(=O)c1ccccc1)OCCO3	111	23	0	.	130*	.	102	5	101
Cc1ccc(/C(N)=N/OC(=O)Oc2ccccc2)cc1	102	3	0	1	103	0	.	.	.
COc1ccc(-c2csc3nc(C)nc(N4CCN(c5ccc(C(C)=O)cc5)CC4)c23)cc1OC	104	8	0	23	104	12	.	.	.
Cc1ccc(C(C)n2cc(C(=O)NCc3ccncc3)nn2)cc1 (centres undefined)	0.0*[inhibitor]	-9	0	-2	1.0*[inhibitor]	0	101	-4	104
CCn1ccnc1CNCc1ccc(OCC(O)CN(C)Cc2ccccc2)cc1 (centres undefined)	138*	34	0	2	102	2	118	23	104
O=C1c2ccccc2-c2onc3ccc(NCCCn4ccnc4)c1c23	28*[inhibitor]	-21	0	0	33*[inhibitor]	3	42	-15	42*
Cc1cccc(C2c3[nH]c4ccccc4c3CCN2C(=O)c2cn(C)c3ccccc3c2=O)n1 (centres undefined)	46*[inhibitor]	-14	0	13	87	3	97	-2	102
COc1ccc(-c2nnn(CC(=O)N(CC3CCCO3)C(C(=O)NC(C)(C)C)c3ccco3)n2)cc1OC (centres undefined)	96	1	0	5	98	4	.	.	.
CCNS(=O)(=O)c1ccc(CCC(=O)Nc2ccc3c(c2)OCCO3)cc1	102	0	0	.	105	.	.	.	.
CCCCNC(=O)Oc1c(Br)cc2sc(=O)oc2c1Br	99	-14	0	.	98	.	.	.	.
CCN(CC)Cc1c(O)ccc2c(=O)c(-c3ccccc3Cl)coc12	102	25*	0	.	104	.	102	-1	102
CCC/C=C1/CCCOC(C(=O)NCc2ccccc2)(C(F)(F)F)C1 (centres undefined)	98	0	0	.	98	.	.	.	.
SMILES	MEKK2 WT-MEK5	MEKK2mut PB1 HTS	Efflux pump inh	ABCG2 inh	MEKK3 PB1 HTS	ABCB1 block	MEKK2wt confirm	MEKK2mut-MEK5	MEKK3 confirm
Cc1cccc(C(=O)OCC(=O)NC2CC2)c1O	.	.	0	.	.	.	.	.	.
O=C(c1ccccc1)N1CCN(CC(O)Cn2ccc3ccccc32)CC1 (centres undefined)	119	23	0	.	118	.	.	.	.
COc1ccc([N+](=O)[O-])cc1NC1CCCCC1	123	7	0	1	128*	0	99	-7	99
OC(CN1CCCC1)Cn1ccc2ccccc21 (centres undefined)	146*	31*	0	.	101	.	163	33	105
C/C=C1\COC(C(=O)NCCCN2CCCC2=O)(C(F)(F)F)C=C1C=C(C)C (centres undefined)	85	-7	0	.	78*[inhibitor]	.	105	19	107
O=C1CSC(c2ccccc2)N1c1nnc(C23CC4CC(CC(C4)C2)C3)s1 (centres undefined)	96	-3	.	1	103	0	.	.	.
Clc1cccc(CNCCNCc2cccc(Cl)c2)c1	187*	17	0	0	115	0	161	37	108
CCOC(=O)N1CCN(S(=O)(=O)c2ccc(C(=O)Nc3sc4c(c3C(N)=O)CCN(CC)C4)cc2)CC1	99	-2	0	.	96	.	.	.	.
O=C(N1CCN(c2ccccc2F)CC1)C12CC3CC(CC(C3)C1)C2	101	0	0	0	104	0	.	.	.
Cc1nc2ccccc2c(-c2ccccc2)c1CC(=O)O	114	3	0	1	168*	1	111	2	105
CCN1CCN(Cc2ccc(C(=O)Nc3ccc(C)c(NCc4cnc(NC(=O)OC)cn4)c3)cc2C(F)(F)F)CC1	123	6	0	.	105	.	.	.	.
CC(C)C[C@@H](C(=O)N[C@@H](C(=O)O)c1ccccc1)N1C(=O)N2CCc3c([nH]c4ccccc34)[C@@]2(C)C1=O	98	3	0	.	104	.	.	.	.
O=C(COC(=O)COc1ccc2c(c1)CCC2)Nc1ccccc1	.	.	0	.	.	.	.	.	.
CC1(C)CC(NCCN2CCN(C3=CC(=C(C#N)C#N)CC(C)(C)C3)CC2)=CC(=C(C#N)C#N)C1	97	-6	0	5	95	0	.	.	.
CC1C(C)C(O)(c2ccccc2)CCN1C (centres undefined)	100	9	0	5	130*	2	117	14	97
CN1CCN(CCC(=O)Nc2ccc(C3CCCC3)cc2)CC1	142*	26	0	0	92	1	110	5	107
